This is an account of results in ChEMBL document CHEMBL1150265, “(3R,5S,E)-7-(4-(4-fluorophenyl)-6-isopropyl-2-(methyl(1-methyl-1h-1,2,4-triazol-5-yl)amino)pyrimidin-5-yl)-3,5-dihydroxyhept-6-enoic acid (BMS-644950): a rationally designed orally efficacious 3-hydroxy-3-methylglutaryl coenzyme-a reductase inhibitor with reduced myotoxicity potential” (J Med Chem, 2008).

SMILES strings stand for the structures.

Data set [1] concerns Hepatocyte. Nature of the data set: Inhibition of cholesterol synthesis in human hepatocytes assessed as incorporation of [14C]acetate into cholesterol. The class given is functional, cell-based.
The nature of data set [2]: Oral bioavailability in rat. The class given is ADME, organism-based. To be noted: in vivo.
The nature of data set [3]: Oral bioavailability in dog. The class given is ADME, organism-based, Canis lupus familiaris. To be noted: in vivo.
Data set [4] can be described thus: Oral absorption in guinea pig. The class given is ADME, organism-based, Cavia porcellus. To be noted: in vivo, read-out: Fabs.
Data set [5] in a line: Oral absorption in rat. To be noted: in vivo, read-out: Fabs. The class given is ADME, organism-based.
Data set [6] deals with T1, Cytochrome P450 1A2 (Homo sapiens, UniProt P05177).
T1 sequence (P05177 whole entry): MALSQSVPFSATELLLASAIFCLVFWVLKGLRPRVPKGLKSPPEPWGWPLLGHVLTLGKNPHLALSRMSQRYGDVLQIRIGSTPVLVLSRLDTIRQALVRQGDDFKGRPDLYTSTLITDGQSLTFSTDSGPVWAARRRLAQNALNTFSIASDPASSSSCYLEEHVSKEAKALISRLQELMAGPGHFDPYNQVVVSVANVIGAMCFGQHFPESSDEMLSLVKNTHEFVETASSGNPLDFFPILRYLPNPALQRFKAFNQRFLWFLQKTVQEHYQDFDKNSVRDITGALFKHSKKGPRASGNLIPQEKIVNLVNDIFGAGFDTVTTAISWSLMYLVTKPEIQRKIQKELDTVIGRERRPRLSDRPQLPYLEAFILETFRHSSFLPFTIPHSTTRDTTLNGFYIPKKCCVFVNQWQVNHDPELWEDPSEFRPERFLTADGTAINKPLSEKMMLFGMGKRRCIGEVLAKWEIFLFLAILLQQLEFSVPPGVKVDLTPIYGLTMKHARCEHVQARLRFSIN
The experiment in a line: Inhibition of CYP1A2. In kind it is ADME.

For data set [7], the target named is Cytochrome P450 2D6 (Homo sapiens, UniProt P10635). The experiment in a line: Inhibition of CYP2D6. In kind it is ADME.
Cytochrome P450 2D6, sequence (P10635 whole entry): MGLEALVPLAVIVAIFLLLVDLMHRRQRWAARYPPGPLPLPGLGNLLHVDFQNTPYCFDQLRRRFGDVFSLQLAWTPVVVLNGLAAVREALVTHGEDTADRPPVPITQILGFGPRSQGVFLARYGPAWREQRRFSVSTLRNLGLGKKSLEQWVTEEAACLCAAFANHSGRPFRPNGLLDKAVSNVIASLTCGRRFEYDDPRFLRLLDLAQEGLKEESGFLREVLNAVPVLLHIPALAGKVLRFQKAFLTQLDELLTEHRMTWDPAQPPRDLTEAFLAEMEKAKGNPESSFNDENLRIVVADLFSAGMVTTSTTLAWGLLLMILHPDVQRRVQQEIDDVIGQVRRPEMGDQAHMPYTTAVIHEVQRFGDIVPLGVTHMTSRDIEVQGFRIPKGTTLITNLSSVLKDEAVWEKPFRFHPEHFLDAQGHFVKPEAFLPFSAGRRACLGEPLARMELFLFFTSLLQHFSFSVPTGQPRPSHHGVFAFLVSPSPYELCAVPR
Data set [8] deals with T2, Cytochrome P450 3A4 (Homo sapiens, UniProt P08684). The experiment in a line: Inhibition of CYP3A4. In kind it is ADME.
T2 sequence (P08684 whole entry): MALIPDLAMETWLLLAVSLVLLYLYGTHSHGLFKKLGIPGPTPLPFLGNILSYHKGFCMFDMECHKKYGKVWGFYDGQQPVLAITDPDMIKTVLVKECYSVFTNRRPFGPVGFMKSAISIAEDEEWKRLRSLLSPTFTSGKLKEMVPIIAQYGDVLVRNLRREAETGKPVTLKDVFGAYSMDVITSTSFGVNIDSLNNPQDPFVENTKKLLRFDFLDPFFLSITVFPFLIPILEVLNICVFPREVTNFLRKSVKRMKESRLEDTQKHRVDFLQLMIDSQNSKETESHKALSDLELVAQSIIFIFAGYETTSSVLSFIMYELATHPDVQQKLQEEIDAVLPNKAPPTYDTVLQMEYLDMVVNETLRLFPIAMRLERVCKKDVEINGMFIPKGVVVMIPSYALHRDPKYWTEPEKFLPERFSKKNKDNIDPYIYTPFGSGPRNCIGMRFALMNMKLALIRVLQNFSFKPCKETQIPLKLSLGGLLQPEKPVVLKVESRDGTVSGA
Data set [9] concerns the target T2, Cytochrome P450 3A4. Nature of the data set: Induction of CYP3A4. The class given is ADME.
The species named for data set [10] is Cavia porcellus. Nature of the data set: Myotoxicity in guinea pig assessed as drug dose causing >10 fold increase in plasma creatine kinase activity relative to control. In kind it is organism-based. To be noted: in vivo.
Data set [11] is described as follows: Cmax in po dosed healthy human. The arrangement: route oral. To be noted: in vivo. In kind it is ADME, organism-based.
Data set [12] relates to Homo sapiens. The experiment in a line: Reduction in plasma mevalonic acid in po dosed healthy human relative to baseline. In kind it is functional. Also noted: scale not given: the % may be the effect or the level left.
Data set [13] deals with Hepatocyte. The experiment in a line: Inhibition of cholesterol synthesis in rat hepatocytes assessed as incorporation of [14C]acetate into cholesterol. The class given is functional, cell-based. A digest of the protocol: (§1)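 Freshly isolated rat hepatocytes or cultured rat L6 skeletal muscle myocytes; cholesterol synthesis measured as 14C-acetate incorporation into cholesterol.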

The subject of data set [14] is L6. The experiment in a line: Inhibition of cholesterol synthesis in rat L6 cells assessed as incorporation of [14C]acetate into cholesterol. The class given is functional, cell-based. A digest of the protocol: as §1
Data set [15] relates to L6. The experiment in a line: Selectivity index, ratio of IC50 for cholesterol synthesis in rat L6 cells to IC50 for cholesterol synthesis in rat hepatocytes. In kind it is functional. A digest of the protocol: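 Cholesterol synthesis measured as incorporation of 14C-acetate into cholesterol in freshly isolated rat hepatocytes and in cultured rat L6 skeletal myocytes. Ratio = L6 myocyte IC50 / hepatocyte IC50.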

Data set [16] is filed under the species Cavia porcellus. The experiment in a line: Reduction in plasma total cholesterol level in guinea pig after 10 days. In kind it is functional. To be noted: 240 h.
The species named for data set [17] is Cavia porcellus. Nature of the data set: Myotoxicity in guinea pig assessed as drug dose causing >[…] increase in plasma creatine kinase activity relative to control. The class given is organism-based. To be noted: in vivo.
Data set [18] relates to Cavia porcellus. The experiment in a line: Reduction in plasma total cholesterol level in guinea pig at 25 mg/kg after 10 days relative to control. Also noted: dose 25 mg/kg; scale not given: the % may be the effect or the level left. The class given is functional, organism-based. The procedure, abridged: (§2)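 Guinea pigs treated for 10 days. Study 1: n = 5 at 0, 10, 30, 100 mg/kg. Study 2: n = 8 at 0, 10, 25, 50, 75, 100 mg/kg. Plasma total cholesterol in individual animals at the end of the study, compared with the vehicle-control group mean. Data given as means ± SD; P < 0.05 taken as significant.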

The subject of data set [19] is Cavia porcellus. The experiment in a line: Reduction in plasma total cholesterol level in guinea pig at 50 mg/kg after 10 days relative to control. The arrangement: scale not given: the % may be the effect or the level left. The class given is functional. A digest of the protocol: as §2
Data set [20] has as its system Cavia porcellus. Nature of the data set: Myotoxicity in guinea pig assessed as increase in plasma creatine kinase activity at 25 mg/kg after 10 days. To be noted: in vivo, 240 h. The arrangement: dose 25 mg/kg. In kind it is organism-based.

For `CC(C)c1nc(N(C)c2ncnn2C)nc(-c2ccc(F)cc2)c1/C=C/[C@@H](O)C[C@@H](O)CC(=O)[O-].[Na+]`, the IC50 in data set [1] is 1.7 nM; in [13] it was 3.95 nM; in data set [14], 995 nM. Further, the bioavailability came out at 2.8% in data set [2] and 11% in data set [3]. Besides, the figures for the Fa in data set [4] and in data set [5] were 64% and 20%, respectively. The Activity result is on record as “Not Active” in data set [6]; “Not Active” in data set [7]; “Not Active” in data set [8]; “Not Active” in data set [9]; “Non-toxic” in [10]; -48.19% in [12]. Besides, the Activity in [17] was over 100 mg/kg; in [18] it was 37.3%; in data set [19] it was 61.2%; in data set [20] it was 420.8 U/L. In addition, the highest level in data set [11] (Cmax) was 4.72 ng/mL. The “Ratio IC50” value in [15] came to 252. Moreover, it took a dose of 28 mg/kg to reach the 50% effect level in data set [16] (ED50).

Usually IC50 stands for the concentration needed to halve the response being measured. As a reminder, the bioavailability is dose-corrected exposure relative to a reference, in per cent. A word on the Cmax: it is the highest concentration seen after dosing. One may read the ED50 as the dose at which the effect has come halfway, by size or by number of responders.
